The source made the active and inactive calls. The rule behind the calls is not given here.
Key:
[1] = target: T1, Androgen receptor/Baculoviral IAP repeat-containing protein 2 (Homo sapiens, UniProt P10275+Q13490); assay: Induction of AR/cIAP1 interaction in human 22Rv1 cells assessed as ubiquitin proteasome system mediated androgen receptor protein degradation at 1 to 3 uM after 6 hrs by Western blot analysis; format: cell-based
Method in brief: (§1)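 22Rv1 cells were treated with compound, or with separate ligands (30 μM or 3 μM each), for 6 h. Lysates in SDS buffer (0.1 M Tris pH 8.0, 1% SDS) were normalized by BCA, run on SDS-PAGE and immunoblotted. AR/GAPDH ratio was normalized to vehicle as 100. DC50 is the concentration giving 50% AR reduction; means ± SD, n = 3; t-test against vehicle.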

HT-1080 [2] = assay: Cytotoxicity against human HT1080 cells at 3 uM after 48 hrs by WST-8 assay; format: functional, cell-based
Method in brief: (§2)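 Seeded at 5 × 10^3 cells/well; compound added after 24 h and incubated 48 h. WST-8 reagent then added for 0.5 h at 37 °C, 5% CO2, with absorbance read at 450 nm. A549, PC-3, LNCaP and VCaP were kept in RPMI-1640 + 10% FBS; HT1080 in DMEM + 10% FBS. Means ± SD, n = 3; Student's t-test against vehicle.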

VCaP [3] = assay: Induction of apoptosis in human VCaP cells assessed as early apoptotic cells at 3 uM after 24 hrs by Annexin V-FITC/propidium iodide staining-based flow cytometry (reference value: 0.5%); format: functional
VCaP [4] = assay: Induction of apoptosis in human VCaP cells assessed as necrotic cells at 3 uM in presence of pan-caspase inhibitor zVAD-FMK after 24 hrs by Annexin V-FITC/propidium iodide staining-based flow cytometry (reference value: 0.5%); format: functional
VCaP [5] = assay: Induction of morphological changes in human VCaP cells at 3 uM after 24 hrs by phase contrast microscopic analysis; format: functional, cell-based
Method in brief: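 VCaP cells were treated 24 h with 3 μM compound and imaged by phase-contrast microscopy.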

VCaP [6] = assay: Induction of apoptosis in human VCaP cells assessed as caspase-3 activation at 3 uM in presence of proteasome inhibitor MG132 after 9 hrs by Western blot method; format: functional, cell-based
Method in brief: (§3)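 VCaP cells were incubated 9 h with 3 μM compound and/or 10 μM proteasome inhibitor. Apoptotic markers were assessed by Western blot.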

PC-3 [7] = assay: Cytotoxicity against human PC3 cells at 3 uM after 48 hrs by WST-8 assay; format: functional, cell-based; method in brief: as §2
VCaP [8] = assay: Induction of apoptosis in human VCaP cells assessed as caspase-3 activation at 1 to 3 uM after 24 hrs by Western blot analysis; format: functional, cell-based
Method in brief: (§4)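 VCaP cells were treated 24 h with compound, or with 3 μM compound plus graded pan-caspase inhibitor. Cleaved caspase-3 and cleaved PARP were detected by Western blot of SDS lysates normalized by BCA.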

[9] = target: T1, Androgen receptor/Baculoviral IAP repeat-containing protein 2; assay: Induction of AR/cIAP1 interaction in human 22Rv1 cells assessed as ubiquitin proteasome system mediated androgen receptor protein degradation at 3 uM by Western blot analysis; format: cell-based; details: TDE = time-dependent effect; method in brief: as §1
[10] = target: T1, Androgen receptor/Baculoviral IAP repeat-containing protein 2; assay: Induction of AR/cIAP1 interaction in human 22Rv1 cells assessed as ubiquitin proteasome system mediated androgen receptor protein degradation at 3 uM after 6 hrs by Western blot analysis; format: cell-based; method in brief: as §1
[11] = target: T1, Androgen receptor/Baculoviral IAP repeat-containing protein 2; assay: Induction of AR/cIAP1 interaction in human VCaP cells assessed as ubiquitin proteasome system mediated androgen receptor protein degradation by measuring reduction in DHT-stimulated KLK2 mRNA expression at 3 uM after 24 hrs by qPCR analysis; format: cell-based
Method in brief: (§5)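 VCaP cells were held 2 days in phenol red-free RPMI + 5% charcoal-stripped FBS, then given 1 nM DHT with or without 3 μM compound for 24 h. RNA was isolated and cDNA made from 1 μg with oligo-dT. qPCR used the comparative Ct method, with values relative to vehicle = 1. Means ± SD, n = 3.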

LNCaP = assay: Cytotoxicity against human LNCAP cells expressing androgen receptor at 3 uM after 48 hrs by WST-8 assay; format: functional, cell-based; method in brief: as §2
[12] = target: T1, Androgen receptor/Baculoviral IAP repeat-containing protein 2; assay: Induction of AR/cIAP1 interaction in human 22Rv1 cells assessed as ubiquitin proteasome system mediated androgen receptor protein degradation at 3 uM in presence of proteasome inhibitor MG132 after 6 hrs by Western blot analysis; format: cell-based
Method in brief: (§6)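 22Rv1 or VCaP cells were given 3 μM degrader with or without 10 μM proteasome inhibitor over a time course. AR was detected by Western blot (SDS lysis, BCA normalization) and AR/GAPDH was normalized to vehicle as 100. Means ± SD, n = 3.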

VCaP [13] = assay: Induction of apoptosis in human VCaP cells assessed as late apoptotic cells at 3 uM in presence of pan-caspase inhibitor zVAD-FMK after 24 hrs by Annexin V-FITC/propidium iodide staining-based flow cytometry (reference value: 0.1%); format: functional
VCaP [14] = assay: Induction of apoptosis in human VCaP cells assessed as increase in cleaved PARP levels at 1 to 3 uM in presence of pan-caspase inhibitor zVAD-FMK after 24 hrs by Western blot analysis; format: functional, cell-based; method in brief: as §4
VCaP [15] = assay: Induction of apoptosis in human VCaP cells assessed as caspase-3 activation at 1 to 3 uM in presence of pan-caspase inhibitor zVAD-FMK after 24 hrs by Western blot analysis; format: functional, cell-based; method in brief: as §4
[16] = target: T1, Androgen receptor/Baculoviral IAP repeat-containing protein 2; assay: Induction of AR/cIAP1 interaction in human VCaP cells assessed as ubiquitin proteasome system mediated androgen receptor protein degradation at 3 uM in presence of proteasome inhibitor MG132 after 6 hrs by Western blot analysis; format: cell-based; method in brief: as §6
[17] = target: T1, Androgen receptor/Baculoviral IAP repeat-containing protein 2; assay: Induction of AR/cIAP1 interaction in human VCaP cells assessed as ubiquitin proteasome system mediated androgen receptor protein degradation by measuring reduction in DHT-stimulated TMPRSS2 mRNA expression at 3 uM after 24 hrs by qPCR analysis; format: cell-based; method in brief: as §5
[18] = target: T1, Androgen receptor/Baculoviral IAP repeat-containing protein 2; assay: Induction of AR/cIAP1 interaction in human VCaP cells assessed as ubiquitin proteasome system mediated androgen receptor protein degradation by measuring reduction in DHT-stimulated NKX3.1 mRNA expression at 3 uM after 24 hrs by qPCR analysis; format: cell-based; method in brief: as §5
HT-1080 [19] = assay: Cytotoxicity against human HT1080 cells at 100 uM after 6 hrs by WST-8 assay; format: functional, cell-based
Method in brief: (§7)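 WST-8 viability read at 450 nm after 6 h exposure to 100 μM compound. Reagent incubated 0.5 h at 37 °C. A549 and PC-3 were kept in RPMI-1640 + 10% FBS; HT1080 in DMEM + 10% FBS.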

VCaP [20] = assay: Induction of apoptosis in human VCaP cells assessed as viable cells at 3 uM after 24 hrs by Annexin V-FITC/propidium iodide staining-based flow cytometry (reference value: 98.9%); format: functional; details: read-out: Activity
VCaP [21] = assay: Cytotoxicity against human VCaP cells at 3 uM after 48 hrs by WST-8 assay; format: functional, cell-based; method in brief: as §2
VCaP [22] = assay: Induction of apoptosis in human VCaP cells assessed as increase in cleaved PARP levels at 1 to 3 uM after 24 hrs by Western blot method; format: functional, cell-based; method in brief: as §4
VCaP [23] = assay: Induction of apoptosis in human VCaP cells assessed as viable cells at 3 uM in presence of pan-caspase inhibitor zVAD-FMK after 24 hrs by Annexin V-FITC/propidium iodide staining-based flow cytometry (reference value: 98.9%); format: functional; details: read-out: Activity
A549 [24] = assay: Cytotoxicity against human A549 cells at 100 uM after 6 hrs by WST-8 assay; format: functional, cell-based; method in brief: as §7
A549 [25] = assay: Cytotoxicity against human A549 cells at 3 uM after 48 hrs by WST-8 assay; format: functional, cell-based; method in brief: as §2
PC-3 [26] = assay: Cytotoxicity against human PC3 cells at 100 uM after 6 hrs by WST-8 assay; format: functional, cell-based; method in brief: as §7
[27] = target: T1, Androgen receptor/Baculoviral IAP repeat-containing protein 2; assay: Induction of AR/cIAP1 interaction in human VCaP cells assessed as ubiquitin proteasome system mediated androgen receptor protein degradation by measuring reduction in DHT-stimulated PSA mRNA expression at 3 uM after 24 hrs by qPCR analysis; format: cell-based; method in brief: as §5
VCaP [28] = assay: Induction of apoptosis in human VCaP cells assessed as late apoptotic cells at 3 uM after 24 hrs by Annexin V-FITC/propidium iodide staining-based flow cytometry (reference value: 0.1%); format: functional
VCaP [29] = assay: Induction of apoptosis in human VCaP cells assessed as early apoptotic cells at 3 uM in presence of pan-caspase inhibitor zVAD-FMK after 24 hrs by Annexin V-FITC/propidium iodide staining-based flow cytometry (reference value: 0.5%); format: functional
VCaP [30] = assay: Induction of apoptosis in human VCaP cells assessed as necrotic cells at 3 uM after 24 hrs by Annexin V-FITC/propidium iodide staining-based flow cytometry (reference value: 0.5%); format: functional
VCaP [31] = assay: Induction of apoptosis in human VCaP cells assessed as increase in cleaved PARP levels at 3 uM in presence of proteasome inhibitor MG132 after 9 hrs by Western blot method; format: functional, cell-based; method in brief: as §3

T1 sequence (P10275 whole entry, looked up): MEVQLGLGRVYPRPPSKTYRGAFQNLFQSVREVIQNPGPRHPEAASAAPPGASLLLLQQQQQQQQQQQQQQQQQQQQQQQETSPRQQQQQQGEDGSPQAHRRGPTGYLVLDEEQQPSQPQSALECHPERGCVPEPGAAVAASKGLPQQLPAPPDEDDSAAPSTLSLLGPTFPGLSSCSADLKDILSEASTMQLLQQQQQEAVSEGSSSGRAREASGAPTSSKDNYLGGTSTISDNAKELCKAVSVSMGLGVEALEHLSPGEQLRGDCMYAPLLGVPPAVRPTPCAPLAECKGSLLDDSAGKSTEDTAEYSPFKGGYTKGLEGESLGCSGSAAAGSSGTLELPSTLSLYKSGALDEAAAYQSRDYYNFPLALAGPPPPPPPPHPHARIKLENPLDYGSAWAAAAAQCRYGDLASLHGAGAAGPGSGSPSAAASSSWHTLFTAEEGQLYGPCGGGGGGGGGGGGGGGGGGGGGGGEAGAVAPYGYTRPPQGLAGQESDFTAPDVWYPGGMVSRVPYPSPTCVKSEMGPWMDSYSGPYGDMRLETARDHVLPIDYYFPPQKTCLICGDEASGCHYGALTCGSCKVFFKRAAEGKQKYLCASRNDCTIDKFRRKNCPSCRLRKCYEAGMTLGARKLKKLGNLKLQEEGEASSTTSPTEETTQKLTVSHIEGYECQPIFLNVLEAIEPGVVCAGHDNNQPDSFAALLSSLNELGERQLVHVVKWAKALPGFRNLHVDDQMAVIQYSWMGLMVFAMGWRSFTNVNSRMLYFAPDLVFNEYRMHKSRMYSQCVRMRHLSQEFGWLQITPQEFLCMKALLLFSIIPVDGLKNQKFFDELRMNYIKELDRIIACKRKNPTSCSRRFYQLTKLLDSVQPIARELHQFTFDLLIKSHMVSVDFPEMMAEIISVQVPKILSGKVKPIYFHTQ
T1 sequence (Q13490 whole entry, looked up): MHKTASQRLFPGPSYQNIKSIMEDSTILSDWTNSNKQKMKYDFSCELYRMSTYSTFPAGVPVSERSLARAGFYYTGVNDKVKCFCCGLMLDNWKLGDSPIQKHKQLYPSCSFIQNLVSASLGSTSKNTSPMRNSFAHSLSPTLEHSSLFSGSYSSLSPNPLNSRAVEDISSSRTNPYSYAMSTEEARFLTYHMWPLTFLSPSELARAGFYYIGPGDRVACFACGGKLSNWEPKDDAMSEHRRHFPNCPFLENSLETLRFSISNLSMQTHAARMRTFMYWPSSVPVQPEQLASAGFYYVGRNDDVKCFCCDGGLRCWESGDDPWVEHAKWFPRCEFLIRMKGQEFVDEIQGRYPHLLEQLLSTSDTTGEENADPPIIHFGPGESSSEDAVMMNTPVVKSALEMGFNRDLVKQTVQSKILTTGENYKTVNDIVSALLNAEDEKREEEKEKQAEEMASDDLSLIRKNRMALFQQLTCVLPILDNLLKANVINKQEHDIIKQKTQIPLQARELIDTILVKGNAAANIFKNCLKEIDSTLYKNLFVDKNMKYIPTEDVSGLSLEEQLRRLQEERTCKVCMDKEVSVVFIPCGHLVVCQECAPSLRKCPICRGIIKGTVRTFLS

CN[C@@H](C)C(=O)N[C@H](C(=O)N1CCC[C@H]1c1nc(C(=O)c2cccc(OCCOCCOCCOCCOc3ccc(Cn4c(C)c(C#N)c(-c5ccc(C#N)cc5)c4C)cc3)c2)cs1)C1CCCCC1
Activity [1]: Active | Activity (HT-1080 [2]): inactive | Activity (VCaP [3]): 11.6% | Activity (VCaP [4]): 1.1% | Activity (VCaP [5]): Active | Activity (VCaP [6]): inactive | Activity (PC-3 [7]): inactive | Activity (VCaP [8]): Active | Activity [9]: Tde | Activity [10]: Active | Activity [11]: Active | Activity (LNCaP): Active | Activity [12]: inactive | Activity (VCaP [13]): 0.6% | Activity (VCaP [14]): inactive | Activity (VCaP [15]): inactive | Activity [16]: inactive | Activity [17]: Active | Activity [18]: Active | Activity (HT-1080 [19]): Active | viability at 3 µM (VCaP [20]): 87.7% | Activity (VCaP [21]): Active | Activity (VCaP [22]): Active | viability at 3 µM (VCaP [23]): 96.8% | Activity (A549 [24]): Active | Activity (A549 [25]): inactive | Activity (PC-3 [26]): Active | Activity [27]: Active | Activity (VCaP [28]): 0.4% | Activity (VCaP [29]): 1.5% | Activity (VCaP [30]): 0.3% | Activity (VCaP [31]): inactive
